Pf Dd2 inh: P. falciparum Dd2 growth inhibition. SYBR Green, 72 h; stronger effect = lower value. activity change, % at 10 µM. 94,000 tested, 2.3% active. AID 1159554; in the data active = activity change below about -80%; inconclusive = no clear call, values can overlap the other calls
T cruzi growth-1: inhibitors of T. cruzi proliferation; inhibition, % at 8.34 µM; 77,000 tested, 5.9% active; T. cruzi beta-gal in NIH3T3, GalScreen luminescence, 90 h;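 active = mean inhibition above about 93%, with at least 55% of replicates each passing it, limit read from the data, passing the limit was not always enough; inconclusive = only one of those two conditions holds; inactive = neither condition holds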
GASC1 inh: inhibitors of human demethylase GASC-1 KDM4C. 96,000 tested, 0.15% active. GST-KDM4C 2-372, H3K9me3 peptide, LANCE TR-FRET. inhibition, % at 12.5 µM. Q9H3R0;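 active = mean replicate inhibition above about 25%, with at least 55% of replicates also reaching it, limit read from the data, passing the limit was not always enough; inconclusive = only one of those two conditions met; inactive = neither condition met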
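System: N-terminal GST-fused human GASC-1 (KDM4C) fragment, residues 2-372; amount: enzyme final amount 10 nM; incubation: reaction 30 min RT, detection step 1 h RT; medium: HEPES buffer, pH 7.5, plus ascorbate; technique: LANCE TR-FRET, Eu antibody, ULight-streptavidin, EDTA, ex 340 nm, em 618/671 nm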
IDH1 mut inh: inhibitors of human IDH1 R132H. 70,000 tested, 0.18% active. IDH1 R132H reductase, diaphorase/resazurin fluorescence, 60 min. O75874. AID 624101. inhibition, % at 10 µM; in the data active = inhibition above about 34%; inconclusive = no clear call, values can overlap the other calls; inactive = below about 11%;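 also: 0% = DMSO and 100% = no enzyme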
Target sequence (O75874 whole entry R132H): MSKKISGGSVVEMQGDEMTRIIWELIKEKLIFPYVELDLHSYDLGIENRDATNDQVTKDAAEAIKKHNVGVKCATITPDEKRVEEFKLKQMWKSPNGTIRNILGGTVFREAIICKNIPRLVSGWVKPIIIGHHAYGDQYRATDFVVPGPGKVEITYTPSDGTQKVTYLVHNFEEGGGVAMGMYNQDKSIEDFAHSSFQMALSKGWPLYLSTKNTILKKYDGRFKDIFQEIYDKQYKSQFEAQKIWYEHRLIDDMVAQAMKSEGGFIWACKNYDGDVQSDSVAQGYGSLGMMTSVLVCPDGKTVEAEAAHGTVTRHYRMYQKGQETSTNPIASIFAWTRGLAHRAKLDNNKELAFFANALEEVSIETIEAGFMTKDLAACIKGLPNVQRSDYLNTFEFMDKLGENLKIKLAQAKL
T cruzi growth-2: blocks T. cruzi growth in NIH3T3 host cells | shares compounds with T cruzi growth-1 | T. cruzi beta-gal in NIH3T3, GalScreen luminescence, 90 h | inhibition, % at 8.35 µM | 5,600 tested, 72% active | AID 651739;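 active = mean replicate inhibition above about 95% and at least 55% of replicates individually reaching it, limit read from the data; inconclusive = only one of the two criteria is met; inactive = neither criterion is met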
T cruzi growth-3: blocks T. cruzi growth in NIH3T3 host cells; shares compounds with T cruzi growth-1; T. cruzi beta-gal in NIH3T3, GalScreen luminescence, 90 h; inhibition, % at 2.09 µM; 5,600 tested, 21% active; AID 651740;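 active = mean inhibition above about 95%, with at least 55% of replicates also reaching it, limit read from the data; inconclusive = meets just one of the two conditions; inactive = meets neither condition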;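 also: plate controls were neutral control median for no effect and positive control median for full effect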
NIH3T3 tox: kills mouse NIH/3T3 fibroblasts; shares compounds with T cruzi growth-1; NIH/3T3 viability, CellTiter-Glo ATP luminescence, 90 h; cytotoxicity (signal decrease), % at 8.35 µM; 5,600 tested, 14% active;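 active = mean signal decrease across replicates above about 35% based on untreated-well scatter, with enough replicates individually passing, limit read from the data; inconclusive = no rule stated though some were filed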;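 also: 0% = median of neutral control wells and 100% = median of positive control wells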
3T3 cytotox 2: NIH/3T3 (mouse) viability loss. shares compounds with T cruzi growth-1. NIH/3T3 viability, CellTiter-Glo ATP luminescence, 90 h. inhibition, % at 24.9 µM. 5,600 tested, 56% active;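 active = mean loss of cell viability signal at or above a set limit, and enough replicates individually reaching it; inconclusive = meets only the mean limit or only the replicate share; inactive = meets neither condition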;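 also: 0% = median of neutral control wells and 100% = median of positive control wells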
* hit, by the source's call; ? = inconclusive; . = no result shown. In the library only some 5.8% were active in any assay of this set; here they are far more common.

SMILES	Pf Dd2 inh	T cruzi growth-1	GASC1 inh	IDH1 mut inh	T cruzi growth-2	T cruzi growth-3	NIH3T3 tox	3T3 cytotox 2
CCC(=O)N1[C@H](CO)[C@@H](c2ccccc2)C12CN(C(=O)c1ccc3c(c1)OCO3)C2	29.9	.	0.4	.	.	.	.	.
CC(C)NC(=O)Nc1ccc2c(c1)C(=O)N([C@H](C)CO)C[C@H](C)[C@@H](CN(C)C(=O)Nc1ccc(C(F)(F)F)cc1)OCCCC[C@H](C)O2	-45.9	97.6*	-1.8	.	97.8*	94.5	12.5	4.6
CCCC#Cc1ccc([C@H]2[C@@H](C#N)N(C(=O)C3CC3)[C@H]2CO)cc1	-37.8	?	0.4	.	?	?	5.7	41.2*
C[C@@H]1CCCCO[C@@H](CN(C)S(=O)(=O)c2cccs2)[C@H](C)CN([C@H](C)CO)C(=O)c2cc(NC(=O)Nc3ccc(F)cc3)ccc2O1	-77.7	?	-4.2	.	108.3*	41.5	-15.2	8.4
Cc1ccccc1S(=O)(=O)N1CCCCN2[C@H](C1)[C@@H](c1ccc(-c3cccnc3)cc1)[C@@H]2CO	-3.4	85.5	-3.9	.	.	.	.	.
N#Cc1ccc(-c2ccc3c(c2)[C@@H]2[C@@H](CCN2S(=O)(=O)c2ccccc2F)[C@H](CO)N3)cc1	24.1	36.2	-0.4	.	.	.	.	.
COc1ccc(NC(=O)Nc2cccc3c2O[C@@H](CN(C)Cc2ccc(C(=O)O)cc2)[C@@H](C)CN([C@H](C)CO)C3=O)cc1	0.9	101.6*	0.7	-0.5	-19.5	-17.7	6.3	-9.6
COc1ccc(S(=O)(=O)N(C)C[C@H]2OCCCC[C@@H](C)Oc3ccc(N(C)C)cc3C(=O)N([C@H](C)CO)C[C@H]2C)cc1	-11.9	116.7*	-2.0	0.4	57.0	-10.0	25.3	21.5
COc1ccccc1C#Cc1ccc([C@@H]2[C@@H](CO)N3CCCCN(CCC(F)(F)F)C[C@H]23)cc1	-82.4*	105.4*	0.7	.	91.0	110.0*	98.1*	103.7*
C[C@@H]1CCCCO[C@H](CN(C)C(=O)Nc2cccc3ccccc23)[C@H](C)CN([C@H](C)CO)C(=O)c2cc(NS(=O)(=O)c3ccc(Cl)cc3)ccc2O1	-75.9	104.9*	-1.6	-1.2	108.1*	112.9*	9.3	-0.7
N#Cc1cccc(-c2ccc3c(c2)[C@@H]2[C@@H](CCN2S(=O)(=O)c2ccccc2)[C@H](CO)N3)c1	4.0	82.8	-0.2	.	.	.	.	.
C[C@@H]1CCCCO[C@@H](CN(C)Cc2ccc(C(F)(F)F)cc2)[C@H](C)CN([C@@H](C)CO)C(=O)c2cc(NC(=O)NC3CCCCC3)ccc2O1	-9.8	?	-1.3	.	98.0*	117.9*	10.7	-8.1
C[C@H]1CCCCO[C@@H](CN(C)S(=O)(=O)c2cccs2)[C@@H](C)CN([C@@H](C)CO)C(=O)c2cc(NC(=O)Nc3ccc4c(c3)OCO4)ccc2O1	-64.3	111.2*	0.6	.	110.7*	47.6	13.9	10.5
C[C@H](CO)N1C[C@H](C)[C@H](CN(C)Cc2ccc(Oc3ccccc3)cc2)Oc2ccc(NC(=O)Cn3cnnn3)cc2C1=O	-2.4	89.6	0.6	0.3	.	.	.	.
C[C@H]1CCCCO[C@@H](CN(C)C(=O)Nc2ccc(C(F)(F)F)cc2)[C@@H](C)CN([C@@H](C)CO)C(=O)c2cc(NC(=O)Nc3ccc(F)cc3)ccc2O1	2.7	113.7*	1.2	0.1	107.8*	106.4*	-23.7	-10.2
COc1ccc(-c2ccc([C@@H]3[C@H](CO)N4C(=O)CN(C(=O)c5ccccc5)C[C@@H]34)cc2)cc1	-48.9	.	-0.3	.	.	.	.	.
COc1ccc(S(=O)(=O)N2CCCCN3[C@@H](CO)[C@H](c4ccc(-c5cccnc5)cc4)[C@@H]3C2)cc1	-22.6	79.3	-1.5	.	.	.	.	.
Cc1ccc(S(=O)(=O)Nc2ccc3c(c2)C(=O)N([C@@H](C)CO)C[C@@H](C)[C@@H](CN(C)S(=O)(=O)c2ccc(C)cc2)OCCCC[C@H](C)O3)cc1	-86.0*	98.8*	-0.4	.	109.9*	84.3	-20.8	27.1*
C[C@H]1CN([C@@H](C)CO)C(=O)c2cccc(NC(=O)Nc3ccc(C(F)(F)F)cc3)c2O[C@H]1CN(C)S(=O)(=O)c1cccs1	-17.7	90.5	-0.8	1.4	.	.	.	.
C/C=C/c1ccc2c(c1)O[C@H](CN(C)C(=O)Nc1cc(F)ccc1F)[C@@H](C)CN([C@H](C)CO)S2(=O)=O	-33.1	28.0	-1.9	3.2	.	.	.	.

High-throughput results deposited in PubChem BioAssay by Broad Institute.
